Tests used:
Format in all cases: functional, cell-based
[1] = tested on: HeLa; assay: Cytotoxicity against human HeLa cells after 24 hrs by MTT assay
How it was run: (§1)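 Cell lines from the Navy Medical College, seeded at 8000 cells/well in 96-well plates. Compounds dissolved in DMSO (stock 10 g/L) and freshly diluted in medium. Dilutions were added in duplicate 24 h after seeding, with incubation continued at 37 °C. Viability read by MTT. IC50 taken as the concentration giving 50% growth inhibition, determined following NCCLS recommendations.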

[2] = tested on: SW480; assay: Cytotoxicity against human SW480 cells after 24 hrs by MTT assay; details: SW480, 24 h; how it was run: as §1
[3] = tested on: A549; assay: Cytotoxicity against human A549 cells after 24 hrs by MTT assay; details: Homo sapiens, A549, 24 h; read-out: IC50; how it was run: as §1
[4] = Cytotoxicity against human QGY7701 cells after 24 hrs by MTT assay; details: QGY7701, 24 h; how it was run: as §1
[5] = Homo sapiens, HeLa, 24 h, read-out: IC50

Row | SMILES | IC50 [1, 5] [µM] | IC50 [2] [µM] | IC50 [3] [µM] | IC50 [4] [µM] | IC50 ([1]; hela)
1 | C=CC1=C(C(=O)NCc2ccccc2)C(c2ccc(F)cc2)OC1 (centres undefined) | > 100 | > 100 | > 100 | 67.6 | 
2 | C=CC1=C(C(=O)O)C(c2ccc(F)cc2)OC1 (centres undefined) | 67.4 | > 100 | > 100 | > 100 | 
3 | C=CC1=C(C(=O)O)C(c2ccc(Cl)c(Cl)c2)OC1 (centres undefined) | 10.3 | > 100 | > 100 | > 100 | 
4 | C=CC1=C(C(=O)O)C(c2ccc(OC)cc2)OC1 (centres undefined) | 44.3 | > 100 | > 100 | > 100 | 
5 | C=CC1=C(C(=O)O)C(c2ccc(OC)c(OC)c2)OC1 (centres undefined) | 18 | > 100 | > 100 | > 100 | 
6 | C=CC1=C(C(=O)Nc2ccccc2)C(c2ccc(F)cc2)OC1 (centres undefined) | > 100 | > 100 | > 100 | 46.7 | 
7 | C=CC1=C(C(=O)Nc2cccc(C)c2)C(c2ccc(F)cc2)OC1 (centres undefined) |  | > 100 | > 100 | 56.4 | Not Active
8 | C=CC1=C(C(=O)Nc2ccc(C)cc2)C(c2ccc(F)cc2)OC1 (centres undefined) | > 100 | > 100 | > 100 | 59.2 | 
9 | C=CC1=C(C(=O)Nc2ccccc2OC)C(c2ccc(F)cc2)OC1 (centres undefined) | > 100 | > 100 | > 100 | 52.8 | 
10 | C=CC1=C(C(=O)NCc2ccc(C)cc2)C(c2ccc(F)cc2)OC1 (centres undefined) | > 100 | > 100 | > 100 | 62.1 | 
11 | C=CC1=C(C(=O)NCc2ccc(OC)c(OC)c2)C(c2ccc(F)cc2)OC1 (centres undefined) | > 100 | > 100 | > 100 | 87.3 | 
12 | C=CC1=C(C(=O)NCc2ccccc2F)C(c2ccc(F)cc2)OC1 (centres undefined) | > 100 | > 100 | > 100 | 51.4 | 
13 | C=CC1=C(C(=O)NCc2ccc(Cl)cc2)C(c2ccc(F)cc2)OC1 (centres undefined) | > 100 | > 100 | > 100 | 36.9 | 
14 | C=CC1=C(C(=O)NCCc2ccc(F)cc2)C(c2ccc(F)cc2)OC1 (centres undefined) | > 100 | 36 | > 100 | 29.7 | 
15 | C=CC1=C(C(=O)NCCc2ccccc2F)C(c2ccc(F)cc2)OC1 (centres undefined) | > 100 | > 100 | > 100 | 35.1 | 
16 | C=CC1=C(C(=O)NCCc2cccc(F)c2)C(c2ccc(F)cc2)OC1 (centres undefined) | > 100 | > 100 | > 100 | 59.8 | 
17 | C=CC1=C(C(=O)NCCc2cccc(OC)c2)C(c2ccc(F)cc2)OC1 (centres undefined) |  | > 100 | > 100 | 87.2 | Not Active
18 | C=CC1=C(C(=O)NC2CCCCC2)C(c2ccc(F)cc2)OC1 (centres undefined) | > 100 | > 100 | > 100 | 40.5 | 
19 | C=CC1=C(C(=O)NCCC)C(c2ccc(F)cc2)OC1 (centres undefined) | > 100 | > 100 | > 100 | > 100 | 
20 | C=CC1=C(C(=O)NCCCCC)C(c2ccc(F)cc2)OC1 (centres undefined) | > 100 | > 100 | > 100 | > 100 | 

Row | SMILES | IC50 [1, 5] [µM] | IC50 [2] [µM] | IC50 [3] [µM] | IC50 [4] [µM] | IC50 ([1]; hela)
21 | C=CC1=C(C(=O)NCC(C)C)C(c2ccc(F)cc2)OC1 (centres undefined) | > 100 | > 100 | > 100 | > 100 | 
22 | C=CC1=C(C(=O)NC(C)(C)C)C(c2ccc(F)cc2)OC1 (centres undefined) | > 100 | > 100 | > 100 | > 100 | 
23 | C=CC1=C(C(=O)Nc2ccccc2)C(c2ccc(Cl)c(Cl)c2)OC1 (centres undefined) | > 100 | > 100 | > 100 | > 100 | 
24 | C=CC1=C(C(=O)Nc2ccccc2OC)C(c2ccc(Cl)c(Cl)c2)OC1 (centres undefined) | > 100 | > 100 | > 100 | > 100 | 
25 | C=CC1=C(C(=O)NCc2ccccc2)C(c2ccc(Cl)c(Cl)c2)OC1 (centres undefined) | > 100 | > 100 | > 100 | > 100 | 
26 | C=CC1=C(C(=O)NCCC)C(c2ccc(Cl)c(Cl)c2)OC1 (centres undefined) | > 100 | > 100 | > 100 | 31.3 | 
27 | C=CC1=C(C(=O)NCCCCC)C(c2ccc(Cl)c(Cl)c2)OC1 (centres undefined) | > 100 | 27.5 | > 100 | > 100 | 
28 | C=CC1=C(C(=O)NCC(C)C)C(c2ccc(Cl)c(Cl)c2)OC1 (centres undefined) | 60.1 | > 100 | > 100 | > 100 | 
29 | C=CC1=C(C(=O)NC(C)(C)C)C(c2ccc(Cl)c(Cl)c2)OC1 (centres undefined) | > 100 | > 100 | > 100 | > 100 | 
30 | C=CC1=C(C(=O)Nc2ccccc2)C(c2ccc(OC)cc2)OC1 (centres undefined) | > 100 | > 100 | > 100 | > 100 | 
31 | C=CC1=C(C(=O)Nc2cccc(C)c2)C(c2ccc(OC)cc2)OC1 (centres undefined) | > 100 | > 100 | > 100 | > 100 | 
32 | C=CC1=C(C(=O)Nc2ccc(C)cc2)C(c2ccc(OC)cc2)OC1 (centres undefined) | > 100 | > 100 | > 100 | > 100 | 
33 | C=CC1=C(C(=O)Nc2ccccc2OC)C(c2ccc(OC)cc2)OC1 (centres undefined) | > 100 | > 100 | > 100 | > 100 | 
34 | C=CC1=C(C(=O)Nc2ccc(OCC)cc2)C(c2ccc(OC)cc2)OC1 (centres undefined) | > 100 | > 100 | 17.6 | > 100 | 
35 | C=CC1=C(C(=O)NCc2ccccc2)C(c2ccc(OC)cc2)OC1 (centres undefined) | > 100 | 39.5 | > 100 | > 100 | 
36 | C=CC1=C(C(=O)NCc2ccc(C)cc2)C(c2ccc(OC)cc2)OC1 (centres undefined) | 15.8 | 31.7 | > 100 | 43.1 | 
37 | C=CC1=C(C(=O)NCc2ccc(OC)c(OC)c2)C(c2ccc(OC)cc2)OC1 (centres undefined) | > 100 | 13.5 | > 100 | > 100 | 
38 | C=CC1=C(C(=O)NCc2ccccc2F)C(c2ccc(OC)cc2)OC1 (centres undefined) | > 100 | > 100 | > 100 | > 100 | 
39 | C=CC1=C(C(=O)NCc2ccc(Cl)cc2)C(c2ccc(OC)cc2)OC1 (centres undefined) | > 100 | > 100 | > 100 | > 100 | 
40 | C=CC1=C(C(=O)NCCc2ccc(F)cc2)C(c2ccc(OC)cc2)OC1 (centres undefined) | > 100 | > 100 | > 100 | > 100 | 

Row | SMILES | IC50 [1, 5] [µM] | IC50 [2] [µM] | IC50 [3] [µM] | IC50 [4] [µM] | IC50 ([1]; hela)
41 | C=CC1=C(C(=O)NCCc2ccccc2F)C(c2ccc(OC)cc2)OC1 (centres undefined) | 37.5 | > 100 | > 100 | > 100 | 
42 | C=CC1=C(C(=O)NCCc2cccc(F)c2)C(c2ccc(OC)cc2)OC1 (centres undefined) | 31.4 | > 100 | > 100 | > 100 | 
43 | C=CC1=C(C(=O)NCCc2cccc(OC)c2)C(c2ccc(OC)cc2)OC1 (centres undefined) | > 100 | > 100 | > 100 | > 100 | 
44 | C=CC1=C(C(=O)NC2CCCCC2)C(c2ccc(OC)cc2)OC1 (centres undefined) | 24.8 | > 100 | > 100 | > 100 | 
45 | C=CC1=C(C(=O)NCCC)C(c2ccc(OC)cc2)OC1 (centres undefined) | 14 | > 100 | > 100 | > 100 | 
46 | C=CC1=C(C(=O)NCCCCC)C(c2ccc(OC)cc2)OC1 (centres undefined) | > 100 | > 100 | 36.5 | > 100 | 
47 | C=CC1=C(C(=O)NCC(C)C)C(c2ccc(OC)cc2)OC1 (centres undefined) | > 100 | > 100 | > 100 | > 100 | 
48 | C=CC1=C(C(=O)NC(C)(C)C)C(c2ccc(OC)cc2)OC1 (centres undefined) | > 100 | > 100 | > 100 | > 100 | 
49 | C=CC1=C(C(=O)Nc2ccccc2)C(c2ccc(OC)c(OC)c2)OC1 (centres undefined) | 5.03 | 45.1 | > 100 | > 100 | 
50 | C=CC1=C(C(=O)NCc2ccccc2)C(c2ccc(OC)c(OC)c2)OC1 (centres undefined) | > 100 | > 100 | > 100 | > 100 | 
51 | C=CC1=C(C(=O)NCc2ccc(C)cc2)C(c2ccc(OC)c(OC)c2)OC1 (centres undefined) | > 100 | > 100 | > 100 | 69.1 | 
52 | C=CC1=C(C(=O)NCc2ccc(Cl)cc2)C(c2ccc(OC)c(OC)c2)OC1 (centres undefined) | > 100 | > 100 | > 100 | > 100 | 
53 | C=CC1=C(C(=O)NC2CCCCC2)C(c2ccc(OC)c(OC)c2)OC1 (centres undefined) | 5.54 | 19.1 | > 100 | 7.49 | 
54 | C=CC1=C(C(=O)NCCC)C(c2ccc(OC)c(OC)c2)OC1 (centres undefined) | > 100 | > 100 | > 100 | > 100 | 
55 | C=CC1=C(C(=O)N2CCN(c3ccccc3OC)CC2)C(c2ccc(OC)cc2)OC1 (centres undefined) | > 100 | > 100 | 23 | 23.6 | 
56 | C=CC1=C(C(=O)N2CCN(c3cccc(OC)c3)CC2)C(c2ccc(OC)cc2)OC1 (centres undefined) | 15.3 | 25 | 20.7 | 17.9 | 
57 | C=CC1=C(C(=O)N2CCN(c3cccc(C)c3C)CC2)C(c2ccc(OC)cc2)OC1 (centres undefined) | > 100 | 44.1 | 10.3 | > 100 | 
58 | C=CC1=C(C(=O)N2CCN(c3ccccc3Cl)CC2)C(c2ccc(OC)cc2)OC1 (centres undefined) | > 100 | 13.1 | 35.3 | > 100 | 
59 | C=CC1=C(C(=O)N2CCN(c3cccc(Cl)c3)CC2)C(c2ccc(OC)cc2)OC1 (centres undefined) | > 100 | > 100 | 26.8 | > 100 | 
60 | O=c1[nH]cc(F)c(=O)[nH]1 [FLUOROURACIL] | 16.3 | 15.7 |  | 14.3 | 
